Screening results as filed in PubChem.
DYRK1A inh: blocks rat Dyrk1A kinase activity | ADP-Glo luminescence, NFATc1 peptide | Q63470 | 310,000 compounds, 0.43% hits | inhibition, % at 12.5 µM | AID 504441;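 further: plate controls were vehicle with enzyme for no effect and no enzyme for full effect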
CDK5 inh: inhibitors of human CDK5/p35 kinase; Recombinant CDK5/p35, ADP-Glo luminescence, 60 min; 330,000 compounds, 0.01% hits; AID 488839; inhibition, % at 10 µM;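 active means highest replicate inhibition of at least 50% and at least 75% of replicates reaching 50%; inconclusive means only one of the two criteria met; inactive means both criteria failed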;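 further: plate controls were DMSO neutral control for no effect and GW8510 at 10 µM for full effect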
SR-BI HDL uptake: mouse SR-BI HDL lipid transfer inhibition | Q61009 | ldlA[mSR-BI] CHO cells, DiI-HDL uptake fluorescence, 3 h | inhibition, % at 12.5 µM | 320,000 compounds, 0.96% hits;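 active means mean replicate inhibition of at least 70% and a set share of replicates each scoring 70 or more; inconclusive means meets just one of the two criteria; inactive means fails both criteria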;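 further: 0% = median of neutral control wells and 100% = median of positive control wells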
Target sequence (Q61009 whole entry, looked up): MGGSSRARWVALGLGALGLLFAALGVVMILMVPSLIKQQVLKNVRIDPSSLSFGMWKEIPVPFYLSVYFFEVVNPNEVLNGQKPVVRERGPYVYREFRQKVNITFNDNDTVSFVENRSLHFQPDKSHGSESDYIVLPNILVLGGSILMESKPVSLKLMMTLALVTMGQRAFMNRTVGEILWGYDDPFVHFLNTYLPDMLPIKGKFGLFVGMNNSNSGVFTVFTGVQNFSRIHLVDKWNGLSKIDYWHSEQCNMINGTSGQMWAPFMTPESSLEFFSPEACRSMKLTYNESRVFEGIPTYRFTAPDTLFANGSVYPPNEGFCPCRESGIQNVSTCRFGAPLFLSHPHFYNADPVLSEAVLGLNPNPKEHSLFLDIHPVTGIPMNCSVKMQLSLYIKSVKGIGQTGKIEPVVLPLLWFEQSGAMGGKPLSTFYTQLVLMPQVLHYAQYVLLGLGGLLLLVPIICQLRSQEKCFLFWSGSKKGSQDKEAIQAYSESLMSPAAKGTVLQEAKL
NSD2 HMT inh: inhibitors of human histone methyltransferase NSD2; NSD2 peptide methylation, AlphaScreen, 120 min; inhibition, % at 12.5 µM; 310,000 compounds, 0.54% hits; AID 743445
SR-BI uptake up: activators of SR-BI mediated HDL lipid uptake; CHO ldlA[mSR-BI] cells, DiI-HDL uptake fluorescence, 3 h; 100 = double the neutral-control signal; activation, % at 12.5 µM; 320,000 compounds, 0.096% hits; AID 504775;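 active means mean replicate activation of at least 60% and every replicate at or above 60%; inconclusive means mean or all-replicate condition met, but not both; inactive means mean below 60% and not all replicates reaching 60%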;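 further: 0% = median plate neutral-control signal and 100% = twice that signal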
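Test system: SR-BI-overexpressing, LDLR-lacking CHO cells. Measured by: DiI fluorescence, bottom read. Medium: Ham's F12 with 0.5% BSA, HEPES 25 mM, pH 7.4. Timing: 3 h uptake period with compound, 37 °C.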
dFosB act: mouse delta FosB homodimer activation; P13346; 340,000 compounds, 0.99% hits; activation, % at 25 µM; AID 493131; purified delta FosB, TAMRA-CDK5 oligo fluorescence polarization; percent of positive-control signal above neutral wells;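 active means mean activation above about 17%, with every replicate also reaching it, limit read from the data, passing the limit was not always enough; inconclusive means only one of the two conditions met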
Active calls of the source: *; u = inconclusive; x = no result given. In the library only some 2.5% were active in any assay of this set; here they are far more common. Unless noted, no stated cut-off is given here; in the data, active means inhibition above about 50%; inactive means the rest.

SMILES	DYRK1A inh	CDK5 inh	SR-BI HDL uptake	NSD2 HMT inh	SR-BI uptake up	dFosB act
N#CCCN1CCCc2cc(N=Nc3ccc(C(F)(F)F)cc3)ccc21	x	2.5	98.1*	21.7	-98.1	-5.4
Cc1nc(NC(=O)c2ccco2)sc1-c1csc(Nc2ccc(Cl)cc2)n1	10.4	-1.5	84.5*	x	-84.5	-3.7
COc1ccc(/C=C2\SC(=O)N(CC(=O)Nc3cccc(C)c3)C2=O)cc1O	-0.3	1.0	7.2	0.5	-7.2	18.9*
COCCCNC(=O)c1c(NC(=O)C2COc3ccccc3O2)sc2c1CCCC2 (centres undefined)	4.8	0.3	75.9*	-0.9	-75.9	-8.1
CC(Sc1nc(-c2ccccc2)cc(C(F)(F)F)n1)C(=O)N1CCOCC1 (centres undefined)	-1.5	0.5	92.8*	-2.6	-92.9	-5.8
CCOc1ccc(C(=O)Nc2nnc(NC(=S)Nc3ccccc3)s2)cc1	x	2.0	84.6*	-3.2	-84.6	5.2
COc1ccc(C(=O)N/N=C/c2ccccc2OC(=O)c2ccccc2)cc1	1.6	-1.2	27.2	-0.4	-27.2	-8.4
CCCCCC(=O)Nc1nc(C)c(-c2csc(Nc3cc(Cl)ccc3C)n2)s1	2.9	0.4	79.1*	x	-79.1	-1.5
COc1cc2c(cc1OC)CN(c1nc(-c3cccnc3)nc3ccccc13)CC2	23.1	0.1	31.3	7.0	-31.3	33.5*
Cc1ccc(-c2cc(C(=O)NN=Cc3cc(Br)ccc3O)[nH]n2)cc1C	x	x	x	0.3	x	x
N/C(CC(=O)Nc1cccc(C(F)(F)F)c1)=N/O	2.3	1.0	-88.6	6.7	88.6*	-0.4
c1ccc(-n2c(SCc3cccc4ccccc34)nnc2-c2ccncc2)cc1	x	x	x	-1.0	x	x
Clc1ccc2c(N/N=C/c3ccc(Br)cc3)ccnc2c1	0.7	1.6	12.8	-2.0	-12.8	33.9*
Cc1cccc(-n2nnnc2SCC(=O)c2cc(C)n(CC3CCCO3)c2C)c1 (centres undefined)	0.3	-2.8	16.3	0.9	-16.3	-4.6
O=C(Nc1cc(Cl)cc(Cl)c1)c1cccc(OC(F)F)c1	4.6	-2.8	73.9*	-8.2	-73.9	-9.6
CC(Sc1nc(-c2ccccc2)cc(C(F)(F)F)n1)C(=O)N1CCCC1 (centres undefined)	0.6	1.0	65.5	x	-68.5	-6.0
O=C(NCc1ccccn1)c1ccc2nc(C3CCCCC3)oc2c1	-4.2	-0.1	0.3	4.1	-0.3	-5.2
COC(=O)N1CCCCC1c1cc(C(=O)N2CCOCC2)no1 (centres undefined)	x	x	x	-3.5	x	x
CC(=O)Nc1sc(/C(C#N)=C\c2cccc(Cl)c2)nc1-c1ccc(C)cc1	-0.8	-0.9	81.6*	-3.3	-81.5	5.8
COc1ccc(NC(=O)c2cc3ccccc3cc2OC)cc1OC	-3.0	0.3	70.4*	-2.9	-70.4	-3.9
CN(C)/C=N/c1nc(-c2ccc3ccccc3c2)cs1	-3.7	-0.2	14.8	-0.1	-14.8	-7.0
COc1ccccc1NC(=O)NNC(=O)c1ccc2ccccc2c1O	-1.2	-0.1	12.8	16.7	-12.8	-1.9
C=CCN=C1NC(c2ccc(C(F)(F)F)cc2)C(C(=O)OC)=C(C)N1Cc1ccccc1C(F)(F)F (centres undefined)	x	x	x	-1.5	x	x
CC(CNC(=O)CN(C)CC(=O)Nc1ccccc1Br)c1ccccc1 (centres undefined)	-11.1	0.4	8.8	-1.0	-8.8	-2.2
CCN(CC)C(=O)c1nc[nH]c1C(=O)N(CC)CC	x	1.8	-13.4	x	13.4	7.3
SMILES	DYRK1A inh	CDK5 inh	SR-BI HDL uptake	NSD2 HMT inh	SR-BI uptake up	dFosB act
COc1ccccc1NC(=O)Nc1nc(CC(=O)Nc2ccc(OC)c(OC)c2)cs1	4.5	-0.9	82.3*	1.0	-82.3	5.0
O=C(CNC(=O)c1ccc(Br)o1)Nc1cccc(S(=O)(=O)N2CCCC2)c1	16.3	-0.2	10.5	-0.4	-10.5	-3.9
O=C(CSc1nnc(COc2ccc(Cl)cc2)o1)N1c2ccccc2CCc2ccccc21	-8.8	-0.8	74.9*	3.2	-74.9	3.8
Cc1ccccc1S(=O)(=O)NC(=O)C1(C)CCN1C(=O)C1CCCCC1 (centres undefined)	x	x	x	-3.9	x	x
O=C1NC(=O)C2(N1)C(=O)c1cccc3cccc2c13 (centres undefined)	x	x	x	-1.2	x	x
CCN(CC)c1ccc(/C=C2\CCC(/C=N/NC(=O)c3ccc(=O)n(C)c3)=C2N2CCOCC2)cc1	x	1.6	99.6*	-0.2	-99.6	-0.5
COc1ccc(/C=N/Nc2ccc([N+](=O)[O-])cc2)cc1Cn1cc([N+](=O)[O-])cn1	-0.5	-0.8	95.2*	-1.8	-95.2	3.7
O=C(Nc1cccc(S(=O)(=O)N2CCCCC2)c1)C1=NN(c2ccccc2)C(=O)CC1	11.3	1.2	54.6	x	-54.6	-3.1
CCN1CCN(c2cc(C)c3cc(NC(=S)NCCCN4CCc5ccccc5C4)ccc3n2)CC1	4.1	2.2	13.9	26.2	-13.9	36.7*
O=C(NNS(=O)(=O)c1ccccc1)c1csc(-c2cccnc2)n1	34.1	1.8	-35.2	4.1	35.2	2.4
Cc1cc(NC(=O)CCN2C(=O)/C(=C\c3ccccc3)SC2=S)no1	6.8	0.8	5.7	x	-5.7	40.4*
COC(=O)c1c(NC(=O)CSc2ncnc3c2cnn3-c2ccccc2Cl)sc2c1CCCC2	1.6	-0.2	10.7	-1.0	-10.7	-12.6
S=C(Nc1ccccc1Cl)Nc1ccc(Cl)cc1Cl	7.5	0.1	-1.8	-3.1	1.8	-1.3
Cc1cc(C)c(S(=O)(=O)N2CCCC(C(=O)N3CCOCC3)C2)c(C)c1 (centres undefined)	-4.9	0.2	-19.7	-2.0	x	-3.0
COc1ccc(-c2c(-c3cc(OC)cc(OC)c3)n(C)c3ccc(-c4ccc(N(C)C)nc4)cc23)cc1	-1.0	0.6	83.1*	x	-83.1	-9.1
Oc1ccccc1/C=N/Nc1nc2ccccc2o1	0.6	-8.5	93.2*	-3.3	-93.2	6.0
CCOc1ccc(NC(=O)CN(C)C(=O)c2ccc3c(c2)C(=O)N(CCC(C)C)C3=O)cc1OCC	-2.2	-0.9	78.4*	-2.1	-78.4	-22.0
CCOc1ccc(NC(=O)CN(C)C(=O)c2ccc(N3CCCCCC3)c([N+](=O)[O-])c2)cc1OCC	-9.8	-2.2	86.2*	12.3	-86.2	-20.1
O=C(CN1C(=O)C2CCCCC2C1=O)OCC(=O)c1ccc(F)cc1 (centres undefined)	x	-1.2	-1.7	-2.6	1.7	4.3
COc1cccc2nc3c(C(=O)NCCN(C)C)cccc3cc12	4.6	1.5	7.4	x	-7.4	-38.9
CN(c1ccccc1)S(=O)(=O)c1cccc(NC(=O)Cc2n[nH]c(=O)c3ccccc23)c1	-2.0	0.7	-1.8	0.8	1.8	-9.3
O=C(CN1CC[n+]2c(-c3cccs3)csc21)c1ccc(-c2ccccc2)cc1	6.4	0.8	76.7*	x	-76.7	12.5
CC1CN(C2CCN(S(=O)(=O)c3ccccc3)CC2)CC(C)O1 (centres undefined)	3.3	-2.3	-288.6	1.0	288.7*	0.4
CCOC(=O)c1c(NC(=O)Cn2nc(C(=O)O)c3ccccc3c2=O)sc2c1CCC(C)C2 (centres undefined)	-6.8	-3.0	30.0	2.4	-30.0	-7.9
C(=N\Nc1nc2ccccc2s1)/c1cccs1	x	-0.8	-0.3	3.4	0.3	-10.5
